Results from ChEMBL document CHEMBL5360562 (Eur J Med Chem, 2023).
Values after ≈ are worked out from the molar mass of the structure shown.

Columns and labels:
Acinetobacter baumannii [1] = experiment: Antibacterial activity against Acinetobacter baumannii AB5075 assessed as reduction in bacterial growth incubated for 16 hrs by broth microdilution method; type: functional
Acinetobacter baumannii [2] = experiment: Potentiation of Clarithromycin antibacterial activity against Acinetobacter baumannii AB5075 assessed as clarithromycin MIC at 30 uM incubated for 16 hrs by broth microdilution method; type: functional
Acinetobacter baumannii [3] = experiment: Potentiation of Clarithromycin antibacterial activity against Acinetobacter baumannii AB5075 assessed as clarithromycin MIC at 7.5 uM incubated for 16 hrs by broth microdilution method; type: functional
Acinetobacter baumannii [4] = experiment: Potentiation of Clarithromycin antibacterial activity against Acinetobacter baumannii AB5075 assessed as clarithromycin MIC at 5 uM incubated for 16 hrs by broth microdilution method; type: functional
Acinetobacter baumannii [5] = experiment: Potentiation of Clarithromycin antibacterial activity against Acinetobacter baumannii AB5075 assessed as fold reduction in clarithromycin MIC at 30 uM incubated for 16 hrs by broth microdilution method; type: functional
Outline: (§1)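 Checkerboard-style potentiation by broth microdilution. 6 h day cultures in CAMHB diluted to 5×10^5 CFU/mL. Adjuvant added from 10 mM DMSO stock at fixed concentration throughout. […] Controls: antibiotic alone, adjuvant alone, media only. Incubated stationary at 37 °C for 16 h. MIC is lowest concentration with no visible growth; fold reduction taken against the antibiotic-alone lane.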

Acinetobacter baumannii [6] = experiment: Potentiation of Clarithromycin antibacterial activity against Acinetobacter baumannii AB5075 assessed as fold reduction in clarithromycin MIC at 7.5 uM incubated for 16 hrs by broth microdilution method; type: functional; outline: as §1
Acinetobacter baumannii [7] = experiment: Potentiation of Clarithromycin antibacterial activity against Acinetobacter baumannii AB5075 assessed as fold reduction in clarithromycin MIC at 5 uM incubated for 16 hrs by broth microdilution method; type: functional; outline: as §1
[8] = Antiproliferative against human HepG2 cells assessed as reduction in cell viability incubated for 24 hrs by XTT assay; type: toxicity, cell-based
[9] = Therapeutic index, ratio of IC50 for antiproliferative against human HepG2 cells assessed as reduction in cell viability to MIC for potentiation of Clarithromycin antibacterial activity against Acinetobacter baumannii […] assessed as clarithromycin MIC; type: toxicity, cell-based; settings: read-out: TI
[10] = Stability of compound in human plasma assessed as parent compound remaining measured at 4 hrs; type: ADME, cell-free
Outline: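 Compound at 20 μM final in human plasma (from 10 mM DMSO stock), 37 °C; aliquots at 0, 30, 60, 120, 240 min quenched in internal standard in 1:1 ACN/MeOH, centrifuged, supernatant analysed by UPLC-MRM. Peak-area ratio to internal standard expressed as % parent remaining relative to 0 min; half-life calculated.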

[11] = Metabolic stability in human liver microsomes assessed as parent compound remaining in presence of NADPH measured at 1 hr by UV-UPLC analysis; type: ADME, Microsome
Acinetobacter baumannii [12] = experiment: Potentiation of Clarithromycin antibacterial activity against Acinetobacter baumannii AB5075 assessed as reduction in clarithromycin MIC at 20 uM incubated for 16 hrs by broth microdilution method; type: functional; settings: for MIC: Acinetobacter baumannii, AB5075
Acinetobacter baumannii [13] = experiment: Potentiation of Clarithromycin antibacterial activity against Acinetobacter baumannii AB5075 assessed as clarithromycin MIC at 2.5 uM incubated for 16 hrs by broth microdilution method; type: functional
Acinetobacter baumannii [14] = experiment: Potentiation of Clarithromycin antibacterial activity against Acinetobacter baumannii AB5075 assessed as clarithromycin MIC at 10 uM incubated for 16 hrs by broth microdilution method; type: functional
Acinetobacter baumannii [15] = experiment: Potentiation of Clarithromycin antibacterial activity against Acinetobacter baumannii AB5075 assessed as fold reduction in clarithromycin MIC at 10 uM incubated for 16 hrs by broth microdilution method; type: functional; outline: as §1
Acinetobacter baumannii [16] = experiment: Potentiation of Azithromycin antibacterial activity against Acinetobacter baumannii AB5075 assessed as azithromycin MIC at 30 uM incubated for 16 hrs by broth microdilution method; type: functional
Acinetobacter baumannii [17] = experiment: Potentiation of Azithromycin antibacterial activity against Acinetobacter baumannii AB5075 assessed as azithromycin MIC at 20 uM incubated for 16 hrs by broth microdilution method; type: functional
Acinetobacter baumannii [18] = experiment: Potentiation of Azithromycin antibacterial activity against Acinetobacter baumannii AB5075 assessed as azithromycin MIC at 10 uM incubated for 16 hrs by broth microdilution method; type: functional
Acinetobacter baumannii [19] = experiment: Potentiation of erythromycin antibacterial activity against Acinetobacter baumannii AB5075 assessed as erythromycin MIC at 30 uM incubated for 16 hrs by broth microdilution method; type: functional
Acinetobacter baumannii [20] = experiment: Potentiation of erythromycin antibacterial activity against Acinetobacter baumannii AB5075 assessed as erythromycin MIC at 20 uM incubated for 16 hrs by broth microdilution method; type: functional
Acinetobacter baumannii [21] = experiment: Potentiation of erythromycin antibacterial activity against Acinetobacter baumannii AB5075 assessed as erythromycin MIC at 10 uM incubated for 16 hrs by broth microdilution method; type: functional
Acinetobacter baumannii [22] = experiment: Potentiation of rifampicin antibacterial activity against Acinetobacter baumannii AB5075 assessed as rifampicin MIC at 30 uM incubated for 16 hrs by broth microdilution method; type: functional
Acinetobacter baumannii [23] = experiment: Potentiation of rifampicin antibacterial activity against Acinetobacter baumannii AB5075 assessed as rifampicin MIC at 20 uM incubated for 16 hrs by broth microdilution method; type: functional
Acinetobacter baumannii [24] = experiment: Potentiation of rifampicin antibacterial activity against Acinetobacter baumannii AB5075 assessed as rifampicin MIC at 10 uM incubated for 16 hrs by broth microdilution method; type: functional
Acinetobacter baumannii [25] = experiment: Potentiation of rifampicin antibacterial activity against Acinetobacter baumannii AB5075 assessed as rifampicin MIC at 7.5 uM incubated for 16 hrs by broth microdilution method; type: functional
Outline: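 A. baumannii AB5075 6 h day cultures in CAMHB subcultured to 5×10^5 CFU/mL; adjuvant added from 10 mM DMSO stock at fixed concentration, then rifampicin (DMSO) twofold serially diluted in adjuvant-containing broth. Antibiotic-alone and adjuvant-alone control lanes.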

With `Nc1nc(-c2ccc(NC(=O)c3ccc(Cl)c(Cl)c3)cc2F)c[nH]1` the MIC (Acinetobacter baumannii [1]) was > 200 µM, the MIC (Acinetobacter baumannii [2]) was 0.5 µg/mL and the MIC (Acinetobacter baumannii [3]) was 1 µg/mL. The MIC (Acinetobacter baumannii [4]) was 8 µg/mL, the “fold change (FC)” value (Acinetobacter baumannii [5]) was 64 and the “fold change (FC)” value (Acinetobacter baumannii [6]) was 32. For the same compound, the “fold change (FC)” value (Acinetobacter baumannii [7]) was 4, the IC50 at 24 h [8] was 6.8 µg/mL (≈ 18.6 µM) and the selectivity ratio [9] was 2.3. For the same compound, the Stability [10] was > 95% and the Stability [11] was 57%.

In the case of `Cl.Cl.Nc1nc(-c2cc(F)cc(NC(=O)Nc3ccc(-c4c[nH]c(N)n4)c(F)c3)c2)c[nH]1`, the MIC (Acinetobacter baumannii [1]) is reported as > 200 µM, the MIC (Acinetobacter baumannii [2]) is reported as ≤ 0.062 µg/mL and the MIC (Acinetobacter baumannii [3]) is reported as 0.25 µg/mL. For the same compound, the MIC (Acinetobacter baumannii [4]) was 1 µg/mL, the “fold change (FC)” value (Acinetobacter baumannii [5]) was “>=512” and the “fold change (FC)” value (Acinetobacter baumannii [6]) was 128. The “fold change (FC)” value (Acinetobacter baumannii [12]) was 256, the MIC (Acinetobacter baumannii [12]) was 0.125 µg/mL and the MIC (Acinetobacter baumannii [13]) was 32 µg/mL.

In the case of `Cl.Cl.Nc1nc(-c2ccc(F)c(NC(=O)Nc3cc(-c4c[nH]c(N)n4)ccc3F)c2)c[nH]1`, the MIC (Acinetobacter baumannii [1]) is reported as > 200 µM, the MIC (Acinetobacter baumannii [2]) is reported as 32 µg/mL and the “fold change (FC)” value (Acinetobacter baumannii [5]) is reported as 1.

With `Cl.Cl.Nc1nc(-c2ccc(F)c(NC(=O)Nc3ccc(-c4c[nH]c(N)n4)c(F)c3)c2)c[nH]1` the MIC (Acinetobacter baumannii [1]) was > 200 µM, the MIC (Acinetobacter baumannii [2]) was 8 µg/mL and the “fold change (FC)” value (Acinetobacter baumannii [5]) was 4.

In the case of `Cl.Cl.Nc1nc(-c2cccc(NC(=O)Nc3cc(F)cc(-c4c[nH]c(N)n4)c3)c2)c[nH]1`, the MIC (Acinetobacter baumannii [1]) is reported as > 200 µM, the MIC (Acinetobacter baumannii [2]) is reported as ≤ 0.062 µg/mL and the MIC (Acinetobacter baumannii [3]) is reported as 1 µg/mL. For the same compound, the MIC (Acinetobacter baumannii [4]) was 16 µg/mL, the “fold change (FC)” value (Acinetobacter baumannii [5]) was “>=512” and the “fold change (FC)” value (Acinetobacter baumannii [6]) was 32. The “fold change (FC)” value (Acinetobacter baumannii [7]) was 2, the “fold change (FC)” value (Acinetobacter baumannii [12]) was “>=512” and the MIC (Acinetobacter baumannii [12]) was ≤ 0.062 µg/mL. For the same compound, the MIC (Acinetobacter baumannii [14]) was 0.5 µg/mL and the “fold change (FC)” value (Acinetobacter baumannii [15]) was 64.

In the case of `COc1cc(-c2c[nH]c(N)n2)ccc1NC(=O)Nc1ccc(-c2c[nH]c(N)n2)cc1OC.Cl.Cl`, the MIC (Acinetobacter baumannii [1]) is reported as 200 µM, the MIC (Acinetobacter baumannii [2]) is reported as 8 µg/mL and the “fold change (FC)” value (Acinetobacter baumannii [5]) is reported as 4.

In the case of `Cl.Cl.Nc1nc(-c2ccc(NC(=O)Nc3ccc(-c4c[nH]c(N)n4)c(F)c3)cc2)c[nH]1`, the MIC (Acinetobacter baumannii [1]) is reported as > 200 µM, the MIC (Acinetobacter baumannii [2]) is reported as ≤ 0.062 µg/mL and the MIC (Acinetobacter baumannii [3]) is reported as 2 µg/mL. For the same compound, the “fold change (FC)” value (Acinetobacter baumannii [5]) was “>=512”, the “fold change (FC)” value (Acinetobacter baumannii [6]) was 16 and the “fold change (FC)” value (Acinetobacter baumannii [12]) was 64. For the same compound, the MIC (Acinetobacter baumannii [12]) was 0.5 µg/mL, the MIC (Acinetobacter baumannii [14]) was 1 µg/mL and the “fold change (FC)” value (Acinetobacter baumannii [15]) was 32.

With `Nc1nc(-c2cccc(NC(=O)Nc3cccc(-c4c[nH]c(N)n4)c3)c2)c[nH]1` the MIC (Acinetobacter baumannii [1]) was 200 µM (≈ 74.9 µg/mL), the MIC (Acinetobacter baumannii [2]) was ≤ 0.062 µg/mL and the MIC (Acinetobacter baumannii [3]) was 1 µg/mL. For the same compound, the MIC (Acinetobacter baumannii [4]) was 4 µg/mL, the “fold change (FC)” value (Acinetobacter baumannii [5]) was “>=512” and the “fold change (FC)” value (Acinetobacter baumannii [6]) was 32. The “fold change (FC)” value (Acinetobacter baumannii [7]) was 8, the MIC (Acinetobacter baumannii [14]) was 0.5 µg/mL and the “fold change (FC)” value (Acinetobacter baumannii [15]) was 64. The IC50 at 24 h [8] was 380 µg/mL (≈ 1010 µM), the selectivity ratio [9] was 113 and the MIC (Acinetobacter baumannii [16]) was 0.5 µg/mL. For the same compound, the MIC (Acinetobacter baumannii [17]) was 0.5 µg/mL, the MIC (Acinetobacter baumannii [18]) was 4 µg/mL and the MIC (Acinetobacter baumannii [19]) was 0.25 µg/mL. For the same compound, the MIC (Acinetobacter baumannii [20]) was 0.5 µg/mL, the MIC (Acinetobacter baumannii [21]) was 4 µg/mL and the MIC (Acinetobacter baumannii [22]) was 0.003 µg/mL. It also gave an MIC (Acinetobacter baumannii [23]) of 0.015 µg/mL, an MIC (Acinetobacter baumannii [24]) of 0.125 µg/mL and an MIC (Acinetobacter baumannii [25]) of 1 µg/mL. The Stability [10] was 88% and the Stability [11] was 93%.
